Measurements as given in ChEMBL document CHEMBL4622984, “Structure-Based Design of a Bromodomain and Extraterminal Domain (BET) Inhibitor Selective for the N-Terminal Bromodomains That Retains an Anti-inflammatory and Antiproliferative Phenotype” (J Med Chem, 2020).
pIC50, pKd: −log10 of the molar value.

Tests used:
Blood [1] = test: Antiinflammatory activity in human whole blood assessed as reduction in LPS-induced MCP1 production preincubated for 30 mins followed by LPS challenge and measured after overnight incubation by mesoscale assay; assay type: functional, tissue-based
MV4-11 = test: Growth inhibition of human MV4-11 cells incubated for 72 hrs by Cell-titre glo assay; assay type: functional, cell-based; details: MV4-11, 72 h
PBMC [2] = test: Antiinflammatory activity in human PBMC assessed as reduction in LPS-induced MCP1 production incubated for 18 to 24 hrs by mesoscale assay; assay type: functional, cell-based
PBMC [3] = test: Antiinflammatory activity in human PBMC assessed as reduction in LPS-induced IL-6 production incubated for 18 to 24 hrs by mesoscale assay; assay type: functional, cell-based
Blood [4] = test: Antiinflammatory activity in human whole blood assessed as reduction in LPS-induced IL-6 production preincubated for 30 mins followed by LPS challenge and measured after overnight incubation by mesoscale assay; assay type: functional, tissue-based
[5] = biological target: Bromodomain-containing protein 4 (Homo sapiens, UniProt O60885, Y390A); test: Displacement of Alexa Fluor 647 labelled I-BET762 from N-terminal His6-tagged human BRD4 BD1 (1 to 477 residues)/BD2 Y390A mutant expressed in Escherichia coli after 1 hr by TR-FRET assay
[6] = biological target: Bromodomain-containing protein 4 (Homo sapiens, UniProt O60885, Y97A); test: Displacement of Alexa Fluor 647 labelled I-BET762 from N-terminal His6-tagged human BRD4 BD2 (1 to 477 residues)/BD1 Y97A mutant expressed in Escherichia coli after 1 hr by TR-FRET assay
[7] = biological target: Bromodomain testis-specific protein (Homo sapiens, UniProt Q58F21, Y66A); test: Displacement of Alexa Fluor 647 labelled I-BET762 from N-terminal His6-tagged human BRDT BD2 (1 to 397 residues)/BD1 Y66A mutant expressed in Escherichia coli after 1 hr by TR-FRET assay
[8] = biological target: Bromodomain-containing protein 3 (Homo sapiens, UniProt Q15059, Y348A); test: Displacement of Alexa Fluor 647 labelled I-BET762 from N-terminal His6-tagged human BRD3 BD1 (1 to 435 residues)/BD2 Y348A mutant expressed in Escherichia coli after 1 hr by TR-FRET assay
[9] = biological target: Bromodomain-containing protein 3 (Homo sapiens, UniProt Q15059, Y73A); test: Displacement of Alexa Fluor 647 labelled I-BET762 from N-terminal His6-tagged human BRD3 BD2 (1 to 435 residues)/BD1 Y73A mutant expressed in Escherichia coli after 1 hr by TR-FRET assay
How it was run: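 Single-mutant tandem bromodomain constructs (Tyr→Ala in the other domain), N-terminal 6His, expressed in E. coli. Compounds were titrated from 10 mM DMSO stocks. Protein at 10 nM in 50 mM HEPES, 50 mM NaCl, 1 mM CHAPS, pH 7.4 with Alexa Fluor 647–I-BET762 tracer at 50 nM (200 nM for BRDT Y66A). Plates were equilibrated 1 h at rt in the dark, then 1.5 nM Eu-anti-6His was added.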

[10] = biological target: Bromodomain testis-specific protein (Homo sapiens, UniProt Q58F21, Y309A); test: Displacement of Alexa Fluor 647 labelled I-BET762 from N-terminal His6-tagged human BRDT BD1 (1 to 397 residues)/BD2 Y309A mutant expressed in Escherichia coli after 1 hr by TR-FRET assay
[11] = Terminal half life in CD1 mouse at 10 mg/kg, ip measured after 7 to 24 hrs by reverse-phase LC-MS/MS analysis; assay type: ADME, organism-based; details: in vivo, read-out: beta t1/2 (converted)
How it was run: (§1)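 Three male CD1 mice (30–33 g) given a single ip dose of 10 mg/kg, formulated at 2 mg/mL in 10% Kleptose in saline at pH 5 and dosed at 5 mL/kg. Serial tail-vein blood (ca. 20 µL) was taken up to 12 h, with a terminal cardiac sample at 24 h. Blood was diluted 1:1 with water, extracted by acetonitrile protein precipitation with internal standard, and quantified by reverse-phase LC-MS/MS (positive ion) against standards in control blood. Values are mean of n = 3.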

[12] = AUCinfinity in CD1 mouse at 10 mg/kg, ip measured up to 12 hrs by reverse-phase LC-MS/MS analysis; assay type: ADME, organism-based; parameters: dose 10 mg/kg, time infinity, route intraperitoneal; details: in vivo; how it was run: as §1
[13] = Elimination half life in CD1 mouse at 10 mg/kg, ip measured up to 7 hrs by reverse-phase LC-MS/MS analysis; assay type: ADME, organism-based; details: in vivo, read-out: beta t1/2 (converted); how it was run: as §1
[14] = Tmax in CD1 mouse at 10 mg/kg, ip measured up to 12 hrs by reverse-phase LC-MS/MS analysis; assay type: ADME, organism-based; details: in vivo; how it was run: as §1
[15] = biological target: Bromodomain-containing protein 2 (Homo sapiens, UniProt P25440, Y113A); test: Displacement of Alexa Fluor 647 labelled I-BET762 from N-terminal His6-tagged human BRD2 BD2 (1 to 473 residues)/BD1 Y113A mutant expressed in Escherichia coli after 1 hr by TR-FRET assay
[16] = Cmax in CD1 mouse at 10 mg/kg, ip measured up to 12 hrs by reverse-phase LC-MS/MS analysis; assay type: ADME, organism-based; parameters: dose 10 mg/kg, route intraperitoneal; details: in vivo; how it was run: as §1
[17] = Unbound fraction in CD1 mouse blood at 200 to 1000 ng/ml incubated for 4 hrs by LC-MS/MS-based rapid equilibrium dialysis method; assay type: ADME, tissue-based
[18] = biological target: Bromodomain-containing protein 2 (Homo sapiens, UniProt P25440, Y386A); test: Displacement of Alexa Fluor 647 labelled I-BET762 from N-terminal His6-tagged human BRD2 BD1 (1 to 473 residues)/BD2 Y386A mutant expressed in Escherichia coli after 1 hr by TR-FRET assay
Homo sapiens [19] = species: Homo sapiens; test: Selectivity index, difference between pIC50 for N-terminal His6-tagged human BRD3 BD1 (1 to 435 residues)/BD2 Y348A mutant expressed in Escherichia coli to pIC50 for N-terminal His6-tagged human BRD3 BD2 (1 to 435 residues)/BD1 Y73A mutant expressed in Escherichia coli
Homo sapiens [20] = species: Homo sapiens; test: Selectivity index, difference between pIC50 for N-terminal His6-tagged human BRDT BD1 (1 to 397 residues)/ BD2 Y309A mutant expressed in Escherichia coli to pIC50 for N-terminal His6-tagged human BRDT BD2 (1 to 397 residues)/BD1 Y66A mutant expressed in Escherichia coli
Homo sapiens [21] = species: Homo sapiens; test: Selectivity index, difference between pIC50 for N-terminal His6-tagged human BRD2 BD1 (1 to 473 residues)/ BD2 Y386A mutant expressed in Escherichia coli to pIC50 for N-terminal His6-tagged human BRD2 BD2 (1 to 473 residues)/BD1 Y113A mutant expressed in Escherichia coli
[22] = biological target: T1, Bromodomain-containing protein 3 (Homo sapiens, UniProt Q15059); test: Binding affinity to BRD3 BD2 (unknown origin) by isothermal titration calorimetric method
[23] = biological target: T2, Bromodomain-containing protein 2 (Homo sapiens, UniProt P25440); test: Binding affinity to BRD2 BD2 (unknown origin) by isothermal titration calorimetric method
[24] = biological target: T2, Bromodomain-containing protein 2; test: Binding affinity to BRD2 BD1 (unknown origin) by isothermal titration calorimetric method
[25] = biological target: T1, Bromodomain-containing protein 3; test: Binding affinity to BRD3 BD1 (unknown origin) by isothermal titration calorimetric method

Bromodomain-containing protein 3 (Homo sapiens, UniProt Q15059, Y73A), sequence (Q15059 2-726 Y73A limits assumed): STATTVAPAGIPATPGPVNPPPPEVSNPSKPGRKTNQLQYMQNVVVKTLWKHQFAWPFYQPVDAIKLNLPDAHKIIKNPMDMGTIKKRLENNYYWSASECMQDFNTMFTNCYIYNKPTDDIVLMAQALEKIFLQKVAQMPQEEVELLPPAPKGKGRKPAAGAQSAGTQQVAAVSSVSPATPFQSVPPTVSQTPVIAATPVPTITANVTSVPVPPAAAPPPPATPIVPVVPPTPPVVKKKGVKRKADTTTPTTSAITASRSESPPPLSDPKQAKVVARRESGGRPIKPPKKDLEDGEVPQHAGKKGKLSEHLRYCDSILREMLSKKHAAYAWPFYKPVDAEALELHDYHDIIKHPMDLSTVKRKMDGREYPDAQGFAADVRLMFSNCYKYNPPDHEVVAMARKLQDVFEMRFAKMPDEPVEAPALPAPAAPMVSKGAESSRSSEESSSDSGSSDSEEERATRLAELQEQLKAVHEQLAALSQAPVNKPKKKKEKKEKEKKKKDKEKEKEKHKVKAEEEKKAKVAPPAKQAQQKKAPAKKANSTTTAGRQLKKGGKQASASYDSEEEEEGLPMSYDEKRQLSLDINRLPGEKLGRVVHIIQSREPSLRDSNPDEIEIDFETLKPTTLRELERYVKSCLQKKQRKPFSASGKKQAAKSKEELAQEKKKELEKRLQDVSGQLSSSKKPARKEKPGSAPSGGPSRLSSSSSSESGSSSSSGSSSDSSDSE
Bromodomain-containing protein 2 (Homo sapiens, UniProt P25440, Y113A), sequence (P25440 whole entry Y113A, the tested form may be a part): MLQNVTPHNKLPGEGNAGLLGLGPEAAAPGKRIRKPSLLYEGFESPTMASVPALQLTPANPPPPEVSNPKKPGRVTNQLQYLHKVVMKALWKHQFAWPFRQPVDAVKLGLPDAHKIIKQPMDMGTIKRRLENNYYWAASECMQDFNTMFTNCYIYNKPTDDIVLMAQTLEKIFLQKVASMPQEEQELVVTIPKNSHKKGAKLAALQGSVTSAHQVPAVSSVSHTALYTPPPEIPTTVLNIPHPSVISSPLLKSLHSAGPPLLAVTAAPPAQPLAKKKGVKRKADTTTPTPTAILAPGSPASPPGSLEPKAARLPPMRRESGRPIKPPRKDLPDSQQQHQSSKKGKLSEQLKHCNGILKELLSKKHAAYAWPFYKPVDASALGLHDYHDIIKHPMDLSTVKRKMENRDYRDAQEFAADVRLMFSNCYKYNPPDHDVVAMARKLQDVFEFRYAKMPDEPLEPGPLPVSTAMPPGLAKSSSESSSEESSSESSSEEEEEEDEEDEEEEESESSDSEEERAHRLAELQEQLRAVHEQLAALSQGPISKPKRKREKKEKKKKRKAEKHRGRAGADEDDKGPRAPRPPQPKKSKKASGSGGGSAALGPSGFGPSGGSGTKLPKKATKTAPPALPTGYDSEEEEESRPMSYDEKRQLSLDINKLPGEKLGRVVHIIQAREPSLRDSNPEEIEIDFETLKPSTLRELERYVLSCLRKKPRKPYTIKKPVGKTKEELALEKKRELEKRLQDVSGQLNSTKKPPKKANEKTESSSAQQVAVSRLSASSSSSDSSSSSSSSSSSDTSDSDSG
Bromodomain-containing protein 3 (Homo sapiens, UniProt Q15059, Y348A), sequence (Q15059 2-726 Y348A limits assumed): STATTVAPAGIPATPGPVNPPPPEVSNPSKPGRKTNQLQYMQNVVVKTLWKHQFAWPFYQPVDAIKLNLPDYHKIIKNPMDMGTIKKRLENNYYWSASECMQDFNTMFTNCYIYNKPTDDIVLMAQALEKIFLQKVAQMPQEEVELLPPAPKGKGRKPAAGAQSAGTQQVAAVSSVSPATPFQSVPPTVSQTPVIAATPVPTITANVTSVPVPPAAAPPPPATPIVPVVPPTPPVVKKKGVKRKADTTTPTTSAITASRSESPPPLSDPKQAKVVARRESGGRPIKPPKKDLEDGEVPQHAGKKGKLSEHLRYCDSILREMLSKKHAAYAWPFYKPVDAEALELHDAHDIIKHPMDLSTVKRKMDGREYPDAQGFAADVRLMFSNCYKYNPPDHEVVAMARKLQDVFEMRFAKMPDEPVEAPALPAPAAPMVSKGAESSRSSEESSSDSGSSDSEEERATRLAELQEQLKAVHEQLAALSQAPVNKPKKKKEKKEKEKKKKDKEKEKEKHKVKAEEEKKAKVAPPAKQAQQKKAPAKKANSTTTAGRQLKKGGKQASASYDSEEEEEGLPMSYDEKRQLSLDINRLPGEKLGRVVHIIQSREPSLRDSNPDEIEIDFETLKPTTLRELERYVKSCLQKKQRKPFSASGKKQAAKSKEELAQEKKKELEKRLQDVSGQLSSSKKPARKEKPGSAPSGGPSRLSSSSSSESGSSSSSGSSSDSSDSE
T1 sequence (Q15059 whole entry): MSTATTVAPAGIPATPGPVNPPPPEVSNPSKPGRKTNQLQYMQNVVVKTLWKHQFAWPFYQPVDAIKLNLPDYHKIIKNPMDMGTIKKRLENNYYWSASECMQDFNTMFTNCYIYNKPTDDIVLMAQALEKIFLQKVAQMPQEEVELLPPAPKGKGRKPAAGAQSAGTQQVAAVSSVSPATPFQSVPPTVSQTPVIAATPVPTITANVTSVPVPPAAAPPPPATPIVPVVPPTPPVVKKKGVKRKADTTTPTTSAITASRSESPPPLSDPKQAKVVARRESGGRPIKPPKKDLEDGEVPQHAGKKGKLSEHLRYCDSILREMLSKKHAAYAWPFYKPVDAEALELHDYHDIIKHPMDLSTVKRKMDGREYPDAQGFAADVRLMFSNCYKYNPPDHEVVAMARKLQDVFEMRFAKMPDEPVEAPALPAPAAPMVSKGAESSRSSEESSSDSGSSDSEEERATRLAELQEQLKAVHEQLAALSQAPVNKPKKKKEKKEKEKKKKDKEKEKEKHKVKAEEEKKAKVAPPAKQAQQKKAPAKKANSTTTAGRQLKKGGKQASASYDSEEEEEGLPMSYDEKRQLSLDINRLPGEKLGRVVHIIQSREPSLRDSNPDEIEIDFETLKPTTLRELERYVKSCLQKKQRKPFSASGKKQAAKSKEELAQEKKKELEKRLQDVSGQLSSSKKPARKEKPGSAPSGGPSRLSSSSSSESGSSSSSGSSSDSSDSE
T2 sequence (P25440 whole entry): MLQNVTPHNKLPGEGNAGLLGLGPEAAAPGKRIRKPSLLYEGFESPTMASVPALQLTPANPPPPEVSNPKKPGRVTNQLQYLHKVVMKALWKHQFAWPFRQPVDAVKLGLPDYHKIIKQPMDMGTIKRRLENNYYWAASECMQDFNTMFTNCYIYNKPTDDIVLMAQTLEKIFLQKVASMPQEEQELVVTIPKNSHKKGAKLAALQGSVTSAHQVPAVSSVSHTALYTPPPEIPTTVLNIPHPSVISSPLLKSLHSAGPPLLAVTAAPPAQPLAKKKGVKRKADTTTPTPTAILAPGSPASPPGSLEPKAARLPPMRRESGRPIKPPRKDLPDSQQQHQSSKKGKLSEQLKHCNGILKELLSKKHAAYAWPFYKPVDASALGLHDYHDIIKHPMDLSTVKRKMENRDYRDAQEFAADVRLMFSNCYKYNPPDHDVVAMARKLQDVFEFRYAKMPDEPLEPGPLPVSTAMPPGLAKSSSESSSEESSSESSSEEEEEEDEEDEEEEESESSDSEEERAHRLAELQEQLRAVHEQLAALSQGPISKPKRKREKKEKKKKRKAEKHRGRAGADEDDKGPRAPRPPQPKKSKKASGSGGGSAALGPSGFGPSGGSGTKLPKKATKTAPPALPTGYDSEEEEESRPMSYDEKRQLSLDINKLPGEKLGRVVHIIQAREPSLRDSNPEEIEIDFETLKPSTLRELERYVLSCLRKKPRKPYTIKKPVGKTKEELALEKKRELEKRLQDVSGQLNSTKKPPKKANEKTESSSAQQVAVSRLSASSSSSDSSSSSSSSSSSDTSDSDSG
Bromodomain-containing protein 2 (Homo sapiens, UniProt P25440, Y386A), sequence (P25440 whole entry Y386A, the tested form may be a part): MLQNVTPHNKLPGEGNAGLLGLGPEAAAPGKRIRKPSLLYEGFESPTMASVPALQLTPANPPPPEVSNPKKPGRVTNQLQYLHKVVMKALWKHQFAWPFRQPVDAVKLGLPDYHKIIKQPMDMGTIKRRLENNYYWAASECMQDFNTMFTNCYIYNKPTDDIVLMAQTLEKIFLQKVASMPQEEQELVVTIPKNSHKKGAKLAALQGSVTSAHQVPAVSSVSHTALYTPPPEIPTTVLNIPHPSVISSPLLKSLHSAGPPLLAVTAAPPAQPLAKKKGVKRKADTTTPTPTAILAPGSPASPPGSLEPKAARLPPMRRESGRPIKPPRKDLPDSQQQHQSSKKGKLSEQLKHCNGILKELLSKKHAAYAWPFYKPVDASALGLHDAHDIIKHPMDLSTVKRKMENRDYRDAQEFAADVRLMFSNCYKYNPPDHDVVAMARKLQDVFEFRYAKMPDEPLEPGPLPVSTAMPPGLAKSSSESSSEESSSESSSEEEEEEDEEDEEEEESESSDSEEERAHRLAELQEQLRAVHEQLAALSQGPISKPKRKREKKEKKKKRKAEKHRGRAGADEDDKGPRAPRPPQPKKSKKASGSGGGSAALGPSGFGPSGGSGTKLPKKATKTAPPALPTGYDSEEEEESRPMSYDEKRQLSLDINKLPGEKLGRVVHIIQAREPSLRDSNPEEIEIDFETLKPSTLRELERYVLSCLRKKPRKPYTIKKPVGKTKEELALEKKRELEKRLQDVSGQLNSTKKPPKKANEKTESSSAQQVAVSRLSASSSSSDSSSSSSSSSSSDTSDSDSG

Compound: COc1ccc2c(c1)C(c1ccc(Cl)cc1)=N[C@@H](NC(=O)OCc1ccccc1)c1nnc(C)n1-2
- pIC50 (Blood [1]): 6.70
- pIC50 (MV4-11): 6.70
- pIC50 (PBMC [2]): 7.30
- pIC50 (PBMC [3]): 6.50
- pIC50 (Blood [4]): 5.80

Compound: Cc1noc(C)c1-c1cc2ncc3c(c2cc1C(=O)O)n(C(C)c1ccccn1)c(=O)n3C (stereo unspecified)
- pIC50 [5]: 4.90
- pIC50 [6]: < 4.30

Compound: CC(=O)NCCCOc1cc2c(cc1-c1c(C)noc1C)ncc1c2n(C(C)c2ccccn2)c(=O)n1C (stereo unspecified)
- pIC50 [5]: 6.10
- pIC50 [6]: 5.50

Compound: Cc1noc(C)c1-c1cc2ncc3c(c2cc1OCCCN)n(C(C)c1ccccn1)c(=O)n3C (stereo unspecified)
- pIC50 [5]: 6.20
- pIC50 [6]: 4.80

Compound: Cc1noc(C)c1-c1cc2ncc3c(c2cc1OC[C@H]1CCNC1)n(C(C)c1ccccn1)c(=O)n3C (mixture of isomers)
- pIC50 [5]: 6.30
- pIC50 [6]: 4.60

Compound: Cc1noc(C)c1-c1cc2ncc3c(c2cc1O[C@H]1C[C@@H](N)C1)n(C(C)c1ccccn1)c(=O)n3C (stereo partly specified)
- pIC50 [5]: 6.60
- pIC50 [6]: 5.00

Compound: Cc1noc(C)c1-c1cc2ncc3c(c2cc1OCCCN(C)C)n([C@H](C)c1ccccn1)c(=O)n3C
- pIC50 [5]: 6.00
- pIC50 [6]: < 4.30

Compound: Cc1noc(C)c1-c1cc2ncc3c(c2cc1O[C@H]1C[C@H](N)C1)n(C(C)c1ccccn1)c(=O)n3C (stereo partly specified)
- pIC50 [5]: 7.10
- pIC50 [6]: 5.50

Compound: COc1cc2c(cc1-c1c(C)noc1C)ncc1[nH]c(=O)n([C@H](C)c3ccccn3)c12
- pIC50 (Blood [1]): 6.70
- pIC50 [7]: 5.80
- pIC50 (MV4-11): 7.00
- pIC50 [8]: 7.50
- pIC50 [9]: 7.10
- pIC50 (PBMC [2]): 7.40
- pIC50 [10]: 6.90
- pIC50 (PBMC [3]): 6.90
- pIC50 (Blood [4]): 6.00

Compound: Cc1noc(C)c1-c1cc2ncc3c(c2cc1OCC(=O)O)n([C@H](C)c1ccccn1)c(=O)n3C
- pIC50 [5]: 5.70
- pIC50 [6]: 4.90

Compound: COc1cc2c(cc1-c1c(C)noc1C)ncc1c2n([C@H](C)c2ccccn2)c(=O)n1C
- pIC50 [5]: 7.30
- pIC50 [6]: 6.30

Compound: Cc1noc(C)c1-c1cc2ncc3c(c2cc1O[C@@H]1CCNC1)n([C@H](C)c1ccccn1)c(=O)n3C
- pIC50 [5]: 5.90
- pIC50 [6]: 4.30

Compound: COCc1nc2cnc3cc(-c4c(C)noc4C)c(OC[C@H]4CCNC4)cc3c2n1[C@H](C)c1ccccc1 [GSK778]
- half-life [11]: 492 min
- AUC(0-inf) [12]: 3.34 µM·h
- pIC50 (MV4-11): 7.00
- half-life [13]: 54 min
- pIC50 [9]: 6.00
- Tmax [14]: 15 to 30 min
- pIC50 [15]: 5.50
- Cmax [16]: 2.4 µM
- fraction unbound at 4 h [17]: 0.08
- pIC50 [18]: 7.10
- pIC50 (Blood [4]): 6.60

Compound: Cc1noc(C)c1-c1cc2ncc3c(c2cc1OC[C@@H]1CCNC1)n(C(C)c1ccccn1)c(=O)n3C (mixture of isomers)
- pIC50 [5]: 6.10
- pIC50 [6]: 4.50

Compound: Cc1noc(C)c1-c1cc2ncc3c(c2cc1CC(=O)O)n(C(C)c1ccccn1)c(=O)n3C (stereo unspecified)
- pIC50 [5]: < 4.30
- pIC50 [6]: < 4.30

Compound: COCc1nc2cnc3cc(-c4c(C)noc4C)c(OC)cc3c2n1[C@H](C)c1ccccc1
- Selectivity Index (Homo sapiens [19]): 1.6
- pIC50 [5]: 8.00
- pIC50 [7]: 6.50
- pIC50 [8]: 8.00
- pIC50 [9]: 7.80
- pIC50 [15]: 7.40
- pIC50 [10]: 7.60
- Selectivity Index (Homo sapiens [20]): 13
- pIC50 [18]: 7.90
- Selectivity Index (Homo sapiens [21]): 3.2
- pIC50 [6]: 7.40

Compound: Cc1noc(C)c1-c1cc2ncc3c(c2cc1O[C@H]1CCNC1)n(C(C)c1ccccn1)c(=O)n3C (mixture of isomers)
- pIC50 [5]: 5.20
- pIC50 [6]: < 4.30

Compound: Cc1noc(C)c1-c1cc2ncc3c(c2cc1OCC1CCNCC1)n(C(C)c1ccccn1)c(=O)n3C (stereo unspecified)
- pIC50 [5]: 6.10
- pIC50 [6]: 4.40

Compound: CC(=O)NCCCCn1c2c(c3ccccc31)C(=O)NCC2
- pKd [22]: < 3.52
- pKd [23]: < 3.52
- pKd [24]: 5.07 to 5.48
- pKd [25]: 5.07 to 5.48

Compound: CNCCCOc1cc2c(cc1-c1c(C)noc1C)ncc1c2n(C(C)c2ccccn2)c(=O)n1C (stereo unspecified)
- pIC50 [5]: 6.00
- pIC50 [6]: 4.60

Compound: Cc1noc(C)c1-c1cc2ncc3c(c2cc1OCCN(C)C)n([C@H](C)c1ccccn1)c(=O)n3C
- pIC50 [5]: 5.70
- pIC50 [6]: < 4.30

Compound: Cc1noc(C)c1-c1cc2ncc3c(c2cc1OCCCO)n(C(C)c1ccccn1)c(=O)n3C (stereo unspecified)
- pIC50 [5]: 6.30
- pIC50 [6]: 5.20

Compound: Cc1noc(C)c1-c1cc2ncc3c(c2cc1OCCN)n(C(C)c1ccccn1)c(=O)n3C (stereo unspecified)
- pIC50 [5]: 5.90
- pIC50 [6]: 4.50
